In the library only some 2.1% were active in any assay of this set; here they are far more common.
C2C12 statin = suppressors of simvastatin-induced myotoxicity in C2C12 myotubes. ATP luminescence, 48 h; scaled: DMSO 0, geranylgeraniol control 100. rescue of ATP level, % at 7.49 µM. 0.78% of 330,000 active. AID 602340;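 active = mean ATP rescue above about 67%, or every replicate alone reaching that limit, limit read from the data, passing the limit was not always enough; inconclusive = no clear call, values can overlap the other calls; inactive = mean under the limit and some replicate under it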;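 also: myotubes were challenged with 10 µM simvastatin during compound exposure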
XiGFP reactiv = X-chromosome reactivation activator; XiGFP mouse fibroblasts, % GFP-positive cells imaging, 3 d; cells co-treated with 5-aza-dC sensitizer; scaled so ellipticine positive control = 100%; activation, % at 7.58 µM; 0.055% of 360,000 active; AID 743238;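 active = mean normalized replicate activation at least 10% and every replicate at or above 10%; inconclusive = only one of the two criteria met; inactive = mean below 10% and not all replicates reach 10%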;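 also: 0% = median of on-plate neutral control wells and 100% = ellipticine 6 µM median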
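material = 68-5-11 XiGFP fibroblast line | medium = DMEM plus 5-aza-dC sensitizer | schedule = 3 days compound exposure | benchmarks = positive control ellipticine, 6 µM final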
DENV2 CPE rescue = DENV2-induced cell death inhibition. DENV2-infected cells, cytopathic effect rescue, plate reader. CPE inhibition, % at 9.99 µM. 1.7% of 350,000 active; in the data active = CPE inhibition above about 20%, passing the limit was not always enough; inconclusive = no clear call, values can overlap the other calls; tested in BHK-21 cells;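 also: 0% = median of neutral control wells and 100% = median of positive control wells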
Cneo AK release = Cryptococcus neoformans lysis via adenylate kinase release; C. neoformans lysis, adenylate kinase release luminescence, 4 h; normalised: neutral wells 0, clomiphene wells 100; lysis activity, % at 15 µM; 0.2% of 360,000 active; AID 651654;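 active = mean lysis activity across replicates of at least 80%, whatever share of replicates individually reach that level; inactive = mean lysis activity below 80%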
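Material: C. neoformans cells | Amount: Yeast cell density of 5 × 10^6 cells/mL | Medium: Fresh YPD growth medium | Dosing: Single dose | Times: Static 4 h at 37 °C with compound, 1 h detection | Detection: AK luminescence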
* marks the source's active call; other numbers are inactive results; ? = inconclusive; / = no result shown.

SMILES	C2C12 statin	XiGFP reactiv	DENV2 CPE rescue	Cneo AK release
CCC(=O)Oc1c(S(=O)(=O)c2ccc(C)cc2)c(C)nn1C(C)(C)C	106*	/	/	0
CN1CCN(C(=O)C[C@@H]2CC[C@@H]3[C@H](COC[C@@H](O)CN3Cc3ccc4c(c3)OCO4)O2)CC1	-4	0	100*	10
COc1ccc(S(=O)(=O)Nc2cccc3c2O[C@H](CN(C)Cc2ccc4c(c2)OCO4)[C@@H](C)CN([C@H](C)CO)C3=O)cc1	-24	-1	3	3
O=C(NCC(c1ccco1)N1CCN(c2ccc(F)cc2)CC1)c1ccc2c(c1)OCO2 (stereo not given)	62	0	1	1
COc1ccc(CCNC(=O)c2ccc(OC)c(OC)c2)cc1OC	-12	0	-2	-2
COc1cc(/C=C/C(=O)OCC(=O)Nc2cc(S(=O)(=O)N3CCCCC3)ccc2C)ccc1O	/	0	22*	/
COc1ccc2c3c([nH]c2c1)[C@@H](CO)N(Cc1ccccc1)CC31CN(CC2CC2)C1	/	0	/	/
CCNC(=O)C[C@@H]1CC[C@H](NC(=O)NC2CCCCC2)[C@@H](CO)O1	3	0	2	1
C[C@@H]1CN([C@@H](C)CO)C(=O)c2cc(NC(=O)Cn3cnnn3)ccc2O[C@@H]1CN(C)S(=O)(=O)c1ccc(Cl)cc1	-23	0	-7	/
Cc1c(C(=O)Nc2ccccc2F)sc2ncn(CC(=O)N3CCOCC3)c(=O)c12	-16	0	52*	4
Cc1cccc(NC(=S)NC2CC3C=CC2C3)c1 (stereo not given)	100*	0	-2	19
CCC(=O)Nc1ccc2c(c1)OC[C@@H](C)N(C(=O)c1ccccn1)C[C@@H](C)[C@H](OC)CN(C)C2=O	15	1	26*	-3
COc1cccc(/C=C/C(=O)OCC(=O)NCCC2=CCCCC2)c1OC	4	0	3	-1
CCCNC(=O)NC(=O)CSc1nnc(C)n1N	80*	/	/	-1
COc1ccc(C2CC(=O)c3cc(OC)c(OC)cc32)cc1OC (stereo not given)	/	0	5	1
N#Cc1ccc(-c2ccc3c(c2)[C@@H]2[C@@H](CCN2S(=O)(=O)c2ccccc2F)[C@H](CO)N3)cc1	-47	0	6	14
COCC(=O)Nc1ccc2c(c1)[C@@H]1C[C@H](CC(=O)NC3CCCCC3)O[C@H](CO)[C@@H]1O2	-1	0	56*	53
CCCCCCC(=O)N1CCN(c2cc3c(cc2F)c(=O)c(C(=O)O)cn3CC)CC1	153*	/	/	-1
O=C(OC[C@@H]1[C@H]2c3ccccc3OC1(CO)N=C1SCc3ccccc3CN12)c1ccccc1	/	/	-4	-1
COc1cccc(C#Cc2ccc3c(c2)[C@@H]2[C@@H](CCN2S(=O)(=O)c2ccccc2)[C@@H](CO)N3)c1	/	0	45*	/
C[C@@H]1CN([C@H](C)CO)C(=O)Cc2cc(NC(=O)Cn3cnnn3)ccc2O[C@@H]1CN(C)Cc1ccc(C(=O)Nc2ccccc2N)cc1	/	0	112*	/
Cc1ccc(S(=O)(=O)N[C@H]2CC[C@@H](CCn3cc(C4CCCCC4)nn3)O[C@@H]2CO)cc1	5	0	-2	-3
COc1ccc(NC(=O)Nc2ccc3c(c2)C(=O)N([C@@H](C)CO)C[C@@H](C)[C@@H](CN(C)S(=O)(=O)c2ccccc2)OCCCC[C@@H](C)O3)cc1	/	0	66*	-6
O=C(CSc1nncn1-c1ccccc1)NC1CCCc2ccccc21 (stereo not given)	/	0	0	/
Nc1ccccc1SCC(=O)N1CCc2ccccc21	11	/	/	0
SMILES	C2C12 statin	XiGFP reactiv	DENV2 CPE rescue	Cneo AK release
OC[C@@H]1[C@H](c2ccc(-c3ccc(F)cc3)cc2)[C@H]2CN(Cc3ccncc3)CCCCN12	2	0	-5	1
C[C@@H]1CCCCO[C@@H](CN(C)S(=O)(=O)c2ccccc2)[C@H](C)CN([C@@H](C)CO)C(=O)c2cc(NS(=O)(=O)c3cccs3)ccc2O1	/	0	3	-1
O=C(Nc1ccccc1F)N1CC(=O)N2[C@H](CO)[C@@H](c3ccc(-c4ccccc4)cc3)[C@H]2C1	/	0	43*	/
Cc1ccc(S(=O)(=O)Nc2ccc3c(c2)C(=O)N([C@@H](C)CO)C[C@H](C)[C@@H](CN(C)C(=O)NC(C)C)OCCCC[C@@H](C)O3)cc1	/	0	22*	/
CC(C)CC#Cc1cnc2c(c1)C(=O)N([C@@H](C)CO)C[C@@H](C)[C@@H](CN(C)C(=O)c1cnccn1)O2	8	-1	8	8
COc1cccc(S(=O)(=O)N[C@@H]2CC[C@@H](CCn3cc(-c4ccc(F)cc4)nn3)O[C@H]2CO)c1	11	0	1	-2
C[C@@H]1CN([C@H](C)CO)C(=O)c2cccc(NC(=O)Nc3ccccc3)c2O[C@@H]1CN(C)Cc1ccc(Cl)c(Cl)c1	-15	0	76*	101*
COc1ccc(CNC(=O)OC2CC3CC2[C@H]2CCCCN2C3=O)cc1 (stereo not given in full)	/	0	-3	/
